Test results taken from ChEMBL document CHEMBL1139454, “NMR structural characterization of peptide inhibitors bound to the Hepatitis C virus NS3 protease: design of a new P2 substituent” (J Med Chem, 2004).
Non-standard residues stand in square brackets, D forms with d. Residues, ends and D or L forms follow the SMILES beside them. Nva = CCC[C@H](N)C(=O)O

system: not listed separately; assay: Inhibitory activity against hepatitis C virus (NS3 protease; set-up: species or system Hepacivirus hominis
Method in brief: (§1)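 Genotype 1b NS3–NS4A heterodimer at 1.5 nM, incubated 45 min at 23 °C with serially diluted inhibitor and 5 μM internally quenched fluorogenic substrate anthranilyl-DDIVPAbu[C(O)-O]-AMY(3-NO₂)TW-OH. Buffer was 50 mM Tris-HCl pH 8.0, 0.25 M sodium citrate, 0.01% n-dodecyl-β-D-maltoside, 1 mM TCEP. Stopped with 1 M MES pH 5.8; product fluorescence read at ex 320/em 405 nm. IC50 from Hill-model nonlinear fit of % inhibition.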

| Compound | IC50 [µM] |
| --- | --- |
| CCC[C@H](NC(=O)[C@@H]1CCCN1C(=O)[C@@H](NC(=O)[C@@H](NC(=O)[C@H](CC(=O)O)NC(=O)[C@H](CC(=O)O)NC(C)=O)[C@@H](C)CC)C(C)C)C(=O)O (Ac-DDIVP[Nva]-OH) | 150 |

target: NS3 (Hepatitis C virus, UniProt A3EZJ3); assay: Inhibitory activity against hepatitis C virus NS3 protease; set-up: species or system Hepacivirus hominis; method in brief: as §1
Sequence (A3EZJ3 whole entry): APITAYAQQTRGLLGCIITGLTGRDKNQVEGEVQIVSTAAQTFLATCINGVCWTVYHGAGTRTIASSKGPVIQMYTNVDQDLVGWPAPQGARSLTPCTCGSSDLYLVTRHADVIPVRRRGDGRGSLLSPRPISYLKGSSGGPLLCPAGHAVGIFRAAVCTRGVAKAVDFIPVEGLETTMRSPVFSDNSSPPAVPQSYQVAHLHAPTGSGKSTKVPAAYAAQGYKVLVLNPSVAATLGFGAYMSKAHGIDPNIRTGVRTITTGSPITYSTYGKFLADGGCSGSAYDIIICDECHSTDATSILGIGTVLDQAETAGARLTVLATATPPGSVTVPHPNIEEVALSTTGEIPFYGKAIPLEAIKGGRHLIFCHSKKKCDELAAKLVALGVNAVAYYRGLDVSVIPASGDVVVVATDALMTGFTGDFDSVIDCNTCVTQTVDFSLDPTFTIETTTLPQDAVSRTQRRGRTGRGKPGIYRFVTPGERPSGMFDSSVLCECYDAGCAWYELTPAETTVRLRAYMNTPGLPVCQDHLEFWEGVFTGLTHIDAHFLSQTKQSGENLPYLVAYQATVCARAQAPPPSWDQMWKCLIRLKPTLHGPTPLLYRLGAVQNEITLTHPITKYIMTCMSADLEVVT

| Compound | IC50 [µM] |
| --- | --- |
| C=CC1C[C@]1(NC(=O)[C@@H]1C[C@@H](Oc2cc(-c3ccccc3)nc3ccccc23)CN1C(=O)[C@@H](NC(C)=O)C(C)C)C(=O)O (some centres not stated) | 3 |
| CC(=O)N[C@H](C(=O)N[C@H](C(=O)N1CC(Oc2cccc(Br)c2)CC1C(=O)NC1(C(=O)O)CC1)C(C)C)C1CCCCC1 (single isomer, unassigned) | 52 |
| CC(=O)N[C@H](C(=O)N[C@H](C(=O)N1CC(Oc2cccc(-c3ccccc3)c2)CC1C(=O)NC1(C(=O)O)CC1)C(C)C)C1CCCCC1 (single isomer, unassigned) | 6.2 |
| CC(=O)N[C@H](C(=O)N[C@H](C(=O)N1CC(Oc2cccc(-c3cccc([N+](=O)[O-])c3)c2)CC1C(=O)NC1(C(=O)O)CC1)C(C)C)C1CCCCC1 (single isomer, unassigned) | 4 |
| CC(=O)N[C@H](C(=O)N[C@H](C(=O)N1CC(Oc2ccnc3cc(C(F)(F)F)ccc23)CC1C(=O)NC1(C(=O)O)CC1)C(C)C)C1CCCCC1 (single isomer, unassigned) | 8 |
| CC(=O)N[C@H](C(=O)N[C@H](C(=O)N1CC(OCc2cccc3ccccc23)CC1C(=O)NC1(C(=O)O)CC1)C(C)C)C1CCCCC1 (single isomer, unassigned) | 4 |
| CC(=O)N[C@H](C(=O)N[C@H](C(=O)N1CC(Oc2cc(-c3ccccc3)nc3ccccc23)CC1C(=O)NC1(C(=O)O)CC1)C(C)C)C1CCCCC1 (single isomer, unassigned) | 0.37 |

Results, then the compound that gave them:

| IC50 [µM] | Compound |
| --- | --- |
| 0.11 | C=C[C@@H]1C[C@]1(NC(=O)C1CC(Oc2ccnc3ccccc23)CN1C(=O)[C@@H](NC(=O)[C@@H](NC(C)=O)C1CCCCC1)C(C)C)C(=O)O (single isomer, unassigned) |
| 2.2 | CC(=O)N[C@H](C(=O)N[C@H](C(=O)N1CC(Oc2ccnc3ccccc23)CC1C(=O)NC1(C(=O)O)CC1)C(C)C)C1CCCCC1 (single isomer, unassigned) |
| 0.12 | C=C[C@@H]1C[C@]1(NC(=O)C1CC(Oc2cccc(-c3ccccc3)c2)CN1C(=O)[C@@H](NC(=O)[C@@H](NC(C)=O)C1CCCCC1)C(C)C)C(=O)O (single isomer, unassigned) |
| 0.013 | C=C[C@@H]1C[C@]1(NC(=O)C1CC(Oc2cc(-c3ccccc3)nc3ccccc23)CN1C(=O)[C@@H](NC(=O)[C@@H](NC(C)=O)C1CCCCC1)C(C)C)C(=O)O (single isomer, unassigned) |
